Results on 37 variants are retold here after the RNAGym collection of RNA variant scans (doi:10.1126/science.aae0568).

Variants at the floor of the assay were thinned out.

B1: tRNA (parent)
chain: GUUCCGUUGGCGUAAUGGUAACGCGUCUCCCUCCUAAGGAGAAGACUGCGGGUUCGAGUCCCGUACGGAACG

The variants in the data set derive from B1. As to the kind of experiment: yeast fitness relative to wild type (ratio to wild type); higher = fitter; tRNA-Arg(CCU), competitive growth, 37 C, YPD. Summed up:
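The tRNA-Arg(CCU) gene variants were made by chemical synthesis with a 3% per-site mutation rate at 69 sites and inserted at the native genomic locus of Saccharomyces cerevisiae. After pooling, the strains were competed in YPD at 37°C for 24 hours in six parallel replicates. Gene amplicons from the start population and each end population were read by 100-nucleotide paired-end sequencing, and Darwinian fitness relative to wild type was taken from genotype frequency changes. Genotypes needed ≥ 100 starting reads, and estimates < 0.5 were set to 0.5.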
For the variant GUUCCGUUGGCGUAAUGGUAACGCGUCUCCCUCCUAAGGAGAAGACUGCGGGUUCGAAUCCCGUGCGGAACG [G58A A65G], the yeast fitness is 0.965. Take GUUCCGUUGGCGUAAUGGUAACGCGUCUCCCUCCUAAGGAGAAGACUGCGGGUUCGAGUCUCGUAAGGAACG [C61U C66A]: the yeast fitness was 0.644.

As for GUUCCGUUGGCGUAAUGGUAACGCGUCUCCCUCCUAAGGAGAAGUGUGCGGGUUCGAGUCCCGUACGGAUCG [A45U C46G A70U], the yeast fitness is at most 0.5. Under GUUCCGUUGGGGUAAUGGUAACGCGUCUCCCUCCUAAGGAGAAGAUUGCGCGUUCGAGUCCCGUAGGGAACG [C11G C46U G51C C66G] stands at most 0.5; under GUUCGGUCGGCGUAAUGGUAACGCGUGUCCCUGCAAAGGAGAAGACUGUGGGUUCGAGUCCCGUACGGAACG [C5G U8C C27G C33G U35A C49U], at most 0.5.

With GUUCCGUUGGCGCAAUGGUAAUGCGUCUCCCUCCUAAGGAGAAGUCUACGGGUUAGAGUCCCGUACGGAACG [U13C C22U A45U G48A C55A], the yeast fitness was at most 0.5. Under GUUCCGUUAGCGUUAUGGUAACGCGUCUGCCUCAUAAGGAGAAGACUGCGGGUUCGAGUCCCGUACGGAACG [G9A A14U C29G C34A] stands 0.55; under GUUCCGUUGGCGUAAUGGUAACGCGUCUGCCUCCUAAGGAGAAGACUGCGGGUUCGAGUCCCGUACGGAUCG [C29G A70U], 0.682.

In the case of GUUCCGUUGGCGUAAUGGUAACGCGUCUCCCUCCUAAGGAGAAGUCUGCGGGUUCGAGUCCGGUAGGGAACG [A45U C62G C66G], the yeast fitness was at most 0.5. Under GUUCGGUUGGCGCAAUGGUAACGCGUCUCCCUCAUAAGGAGAAGACUGCGGGUUCGUGUCCCGUACGGAACG [C5G U13C C34A A57U] stands at most 0.5. Under GUUCCGUUGGCGUAAUGGUAACGCGUCUCCCUCCUAAGGAGAAGGCUGCGGGUUGGAGUCCCGUACGGAACG [A45G C55G] stands 0.562; under GUUCCGUUGGCGUAAUGGUAACGAGUCUCCCUCCUCCGGAGAAGAUUGCGGGUUCGAGUCCGGUACGGAACG [C24A A36C A37C C46U C62G], at most 0.5; under GUUCCGUUGGCGUAAUGGUAACGCGUCUCCCCCCUAAGGAGAUGACUGCGGGUUCGAGUCCCGUACGGAACG [U32C A43U], 0.921. Under GUUCCGUUGGCGUAAUGGUAACGAGUCUCCCUCCUACAGAGAAGACUGCGGGUUCGAGUCCCGUGUGGAACG [C24A A37C G38A A65G C66U] stands at most 0.5; under GUUCCGUUGGCGUAAUGGUCACGCGUCUCCCUCCUAAGGAGAAGACUGCGGGUUCGAGUCUCGUACGGCCCG [A20C C61U A69C A70C], at most 0.5. Turning to GUUCCGUUGGCGUAAUGGUAACGCGUCUCCCUCCUAUGGAGAAGACUGCGGCUUCGAGUCCCGUACGGAACG [A37U G52C], the yeast fitness is at most 0.5. Consider GUUCCGUUGGCCUAAUGGUAACGCGUCUCCCUCCUAAGGAGAAGAUUGCGCGUUCGAGUCCCGAACGGAACG [G12C C46U G51C U64A], for which the yeast fitness was at most 0.5. Under GUUCCGUUGGCGUAAUGGUAACGCGUCUCCCUCCUAAGGAGAAGACUCCGGGUUCGAGACCCGUAUGGAACG [G48C U59A C66U] stands 0.679. Under GUUCCGUUGGCGUAAUGGUAACGCGUCUCCCUGGUAAGGAGACGACUCCGGGUUCGAGUCCUGUACGGAACG [C33G C34G A43C G48C C62U] stands at most 0.5; under GUUCCGUUGGCGUAAUGGUUACGCGUCUCCCUCCUAAGCAGAAGACUGCGGGUUGGAGUCCCGUACGGAACG [A20U G39C C55G], at most 0.5; under GUUCCGUUGGCGUAAUGAUAACGCGUCUCCCUCCUAAGGAGAAGAAUGCGCGUUCGAGUUCCGUACGGAACG [G18A C46A G51C C60U], at most 0.5. Next, GUUCCGUUGGCGUAAUAGUAGAGCGUCUCCCUCCUAAGGUGAAGACUGCGGGUUCGAGUCUCGUACGGAACG [G17A A21G C22A A40U C61U]: at most 0.5.

Consider GUACCGUUGGCGUACUGGUAAGGCGUCUCCCCCCUAAGGAAAAGACUGCGGGUUCGAGUCCCGUACGGAACG [U3A A15C C22G U32C G41A], for which the yeast fitness is at most 0.5. In the case of GUUCGGUUGGCGUAAUGGUGACGCGUCUCCCUCCUAAGGAGAAGACUGCGGGUUCGAGUCCCGUACGGAACG [C5G A20G], the yeast fitness is 0.965. Under GUUCCGUUGGUGUAAUGAUAACGCGUCUCCCUCCUAAGGUGAAGACUGCGGGUUCGAGUCCCGUACGGAACG [C11U G18A A40U] stands at most 0.5; under GUUCCGUUGGCGUAAUGGUAACGCGUCUCCCUUCUAAGGACAAGCCUGCGGGUUCGAGUCCCGUACGGAACG [C33U G41C A45C], 0.621; under GUUCCGUUGGCGUAAUGGUAACGCGUCUCCCUUCUAAGGCGAAGCCUGCGGGUUCGAGUGCCGUCCGGAACG [C33U A40C A45C C60G A65C], at most 0.5. Next, GUUCCGUUGGCGUAAUGGUAACGGGUGUCCCUCCUAAGGAGAAGACUGCGGGUUCGAGUCCCGUACGGAACG [C24G C27G]: 0.593; GUCCCGUUGGGGUAAUGGUAACGCGUCUCCCUCCUAGGGAGAAGACUGCGGGUUCGAGUCCCGUACGGAACG [U3C C11G A37G]: 0.563; GUUCCGUUGGCGUAAUGGUUACGCGUCUCCCUCCUAAGGGGAAGACUGCGGGUUCGAGUCCCGAACGGAACG [A20U A40G U64A]: 0.508. Next, GUUCCGUUGGCGUAAUGGUAACGCGUCUCCCUCCUAAGGAGAAGACUGCGGGUUCGUGACCCGUACGGCACG [A57U U59A A69C]: 0.654.

On to GUUCCGCUGGCGUAUUGGUAACGCGUCUCCCUCCUAAGGAGAAGACUGUGGGUUCGAGUCCUGUACGGAACG [U7C A15U C49U C62U], for which the yeast fitness came out at 0.673. Next, GGUCCGUUGGCGUAAUGGUAACGCGUCUCCCUCCUAAGGAGAAGACUGCGGGUUCGAGACCCGUACGGAACG [U2G U59A]: 0.851; GUUCCGUUGGGGUAAUGGUAACGCGUCUCCCUCCUUAGGAGAAGACUGCGGGUUCGAGUCCCGUAUGGAACG [C11G A36U C66U]: at most 0.5. Next, GUUCCGUUGGCGUAAAAGUAAGGCGUCUCCCUCCUAAGGAGAAGACUGCGGGUUCGAGUCCCGUACGGAACG [U16A G17A C22G]: 0.578; GUUCCGUUGGCGUAAUGGUAUCGCGUCUCCCUCCUAAGGAGAAGAAUGCGGGUUCGAGUCCCGUACGGAACG [A21U C46A]: 0.767; GUUCCGUUGGCGUAACGGUAACGCGUCUCCCUCCUAAGGAGAAGACUGCGAGUUCGAGUCCCGUACGGAGCG [U16C G51A A70G]: 0.578.
